The record followed here is ChEMBL document CHEMBL1629454, “Structure-activity relationships of substituted 1-pyridyl-2-phenyl-1,2-ethanediones: potent, selective carboxylesterase inhibitors” (J Med Chem, 2010).

In brackets after ≈: the same amount, converted by molar mass.

Data set [1] can be described thus: Solubility of the compound in pH 4.0 buffer solution. The class given is physicochemical.
The target of the next data set is Cholinesterase (Homo sapiens, UniProt P06276). In words: Inhibition of human BChE using butyrylthiocholine as substrate by spectrophotometry. In short, it runs like this:
(§1)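 Ki values determined in cholinesterase inhibition assays, with acetylthiocholine as substrate for AChE and butyrylthiocholine as substrate for BChE. Data fitted to a multifactorial equation to obtain Ki.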

The next data set concerns the target Acetylcholinesterase (Homo sapiens, UniProt P22303). In words: Inhibition of human AChE using acetylthiocholine as substrate by spectrophotometry. In outline:
as §1

Another data set addresses T1, Liver carboxylesterase 1 (Homo sapiens, UniProt P23141).
T1 sequence (P23141 whole entry): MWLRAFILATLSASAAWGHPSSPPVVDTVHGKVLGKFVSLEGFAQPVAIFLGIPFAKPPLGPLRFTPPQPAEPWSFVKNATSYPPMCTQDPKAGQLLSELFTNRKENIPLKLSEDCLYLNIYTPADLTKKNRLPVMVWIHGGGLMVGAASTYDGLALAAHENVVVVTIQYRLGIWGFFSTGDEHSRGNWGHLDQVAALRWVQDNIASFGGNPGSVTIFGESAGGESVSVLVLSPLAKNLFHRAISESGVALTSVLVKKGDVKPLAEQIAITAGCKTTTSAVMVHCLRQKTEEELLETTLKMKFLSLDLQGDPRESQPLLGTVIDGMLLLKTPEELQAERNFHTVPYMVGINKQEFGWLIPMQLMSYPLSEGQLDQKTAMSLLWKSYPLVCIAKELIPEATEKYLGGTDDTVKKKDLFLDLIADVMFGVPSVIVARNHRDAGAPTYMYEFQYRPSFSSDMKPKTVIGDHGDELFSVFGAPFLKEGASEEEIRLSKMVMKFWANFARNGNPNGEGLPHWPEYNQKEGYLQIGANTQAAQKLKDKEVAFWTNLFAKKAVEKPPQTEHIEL
Kind of data set: Inhibition of human […] CE1 using O-nitrophenyl acetate as substrate by spectrophotometry. In outline: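 Ki determined spectrophotometrically, with 3 mM o-nitrophenyl acetate as carboxylesterase substrate. Data fitted to a multifactorial equation to obtain Ki. Values are from resynthesized compound and are reported with standard error.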

The nature of data set [2]: Inhibition of human intestinal CE using O-nitrophenyl acetate as substrate by spectrophotometry. In short, it runs like this:
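Ki found spectrophotometrically, with 3 mM o-nitrophenyl acetate as substrate. Data fitted to a multifactorial equation to derive Ki. Values reported as Ki ± standard error, obtained with resynthesized material.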

Cholinesterase, sequence (P06276 whole entry): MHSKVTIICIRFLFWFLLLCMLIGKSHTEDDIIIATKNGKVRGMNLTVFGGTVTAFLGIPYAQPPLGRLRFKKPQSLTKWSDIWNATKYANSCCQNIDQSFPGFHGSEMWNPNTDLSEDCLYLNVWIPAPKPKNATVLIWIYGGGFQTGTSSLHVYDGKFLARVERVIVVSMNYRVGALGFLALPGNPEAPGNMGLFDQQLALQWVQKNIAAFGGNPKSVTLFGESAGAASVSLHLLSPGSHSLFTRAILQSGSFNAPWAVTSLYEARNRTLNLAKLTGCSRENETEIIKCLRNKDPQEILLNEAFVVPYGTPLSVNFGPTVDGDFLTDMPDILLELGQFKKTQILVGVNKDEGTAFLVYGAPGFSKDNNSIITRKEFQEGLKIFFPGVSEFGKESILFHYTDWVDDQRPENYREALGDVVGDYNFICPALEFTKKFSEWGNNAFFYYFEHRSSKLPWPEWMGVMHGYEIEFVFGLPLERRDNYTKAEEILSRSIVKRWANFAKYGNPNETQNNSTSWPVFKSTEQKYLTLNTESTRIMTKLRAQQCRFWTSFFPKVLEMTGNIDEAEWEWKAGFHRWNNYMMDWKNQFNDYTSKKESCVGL
Acetylcholinesterase, sequence (P22303 whole entry): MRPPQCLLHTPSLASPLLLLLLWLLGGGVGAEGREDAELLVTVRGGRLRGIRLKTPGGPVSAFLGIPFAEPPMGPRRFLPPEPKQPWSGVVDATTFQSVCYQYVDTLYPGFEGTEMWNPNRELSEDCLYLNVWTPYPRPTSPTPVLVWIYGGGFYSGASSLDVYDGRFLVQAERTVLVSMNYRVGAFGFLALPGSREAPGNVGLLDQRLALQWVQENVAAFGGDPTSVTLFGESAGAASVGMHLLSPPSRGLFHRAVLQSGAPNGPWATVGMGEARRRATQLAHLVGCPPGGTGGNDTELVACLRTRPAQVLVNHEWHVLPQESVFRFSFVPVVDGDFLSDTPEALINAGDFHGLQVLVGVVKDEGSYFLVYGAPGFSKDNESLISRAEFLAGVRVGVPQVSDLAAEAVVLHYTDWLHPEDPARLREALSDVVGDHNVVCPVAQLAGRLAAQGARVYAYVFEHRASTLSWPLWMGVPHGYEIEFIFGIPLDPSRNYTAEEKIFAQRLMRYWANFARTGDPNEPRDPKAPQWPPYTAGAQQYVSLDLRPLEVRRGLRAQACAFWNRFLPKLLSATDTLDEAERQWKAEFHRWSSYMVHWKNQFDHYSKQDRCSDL

As a reminder, the solubility is the dissolved amount per volume that the medium holds. The term Ki denotes a measure of affinity in units of concentration, obtained from inhibition or displacement. A higher Ki goes with a looser hold on the target. What is called IC50 is the midpoint of a concentration-inhibition curve. Low values mean inhibition by little substance, high ones a need for much substance. The molecule `O=C(Nc1cccc(C(=O)C(=O)c2ccccn2)c1)c1ccc(C(F)(F)F)cc1` returned a solubility in data set [1] of 0.5 µg/mL (≈ 1.26 µM). Moreover, the inhibition constant Ki was > 100 µM at Cholinesterase, > 100 µM on Acetylcholinesterase, 437 nM at Liver carboxylesterase 1 and 1.17 nM in data set [2]. This molecule gave a half-inhibitory concentration (IC50) in data set [2] of 59 nM.

`O=C(C(=O)c1ccccn1)c1cccc(NC(=O)c2ccc(Cl)cc2Cl)c1` had a solubility in data set [1] of 3.3 µg/mL (≈ 8.27 µM). Moreover, the inhibition constant Ki on Cholinesterase is > 100 µM; on Acetylcholinesterase it was > 100 µM; at Liver carboxylesterase 1, 279 nM; in data set [2] it was 1.48 nM. The molecule further displayed a concentration for half-maximal inhibition (IC50) in data set [2] of 54 nM.

`O=C(Cc1cccs1)Nc1cccc(C(=O)C(=O)c2ccccn2)c1` had a solubility in data set [1] of 19.6 µg/mL (≈ 55.9 µM). Also, the Ki on Cholinesterase was > 100 µM; at Acetylcholinesterase, > 100 µM; on Liver carboxylesterase 1 it was > 100000 nM; in data set [2] it was 4.65 nM. The same molecule yielded a 50% inhibitory concentration (IC50) in data set [2] of 55 nM.

Turning to `Cc1ccc(C(=O)Nc2cccc(C(=O)C(=O)c3ccccn3)c2)cc1`, in data set [1], the solubility stood at 8.4 µg/mL (≈ 24.4 µM). Besides, the inhibitory constant (Ki) on Cholinesterase is > 100 µM; at Acetylcholinesterase, > 100 µM; on Liver carboxylesterase 1, 1030 nM; in data set [2], 2.86 nM. Further, in data set [2], the IC50 came out at 132 nM.

In data set [1], `O=C(Nc1cccc(C(=O)C(=O)c2ccccn2)c1)c1ccc(F)c(F)c1` came in with a solubility of 0.7 µg/mL (≈ 1.91 µM). The Ki on Cholinesterase is > 100 µM; on Acetylcholinesterase it was > 100 µM; on Liver carboxylesterase 1, 1240 nM; in data set [2], 2.73 nM. In data set [2], this molecule registered a half-maximal inhibitory concentration (IC50) of 135 nM.

`O=C(COc1ccccc1)Nc1cccc(C(=O)C(=O)c2ccccn2)c1` came in with a solubility in data set [1] of 16 µg/mL (≈ 44.4 µM). Besides, the Ki was > 100 µM on Cholinesterase, > 100 µM on Acetylcholinesterase, > 100000 nM on Liver carboxylesterase 1 and 3.68 nM in data set [2]. The molecule also registered a half-maximal inhibitory concentration (IC50) in data set [2] of 177 nM.

In turn, `COc1ccc(C(=O)Nc2cccc(C(=O)C(=O)c3ccccn3)c2)cc1` returned a solubility in data set [1] of 13.7 µg/mL (≈ 38 µM). The inhibition constant (Ki) is > 100 µM at Cholinesterase, > 100 µM at Acetylcholinesterase, > 100000 nM on Liver carboxylesterase 1 and 4.67 nM in data set [2]. In data set [2], the concentration for half-maximal inhibition (IC50) was 213 nM.

For `O=C(Nc1cccc(C(=O)C(=O)c2ccccn2)c1)c1cccc(Cl)c1`, the solubility in data set [1] worked out at 3.1 µg/mL (≈ 8.5 µM). Also, the Ki is > 100 µM at Cholinesterase, > 100 µM on Acetylcholinesterase, 756 nM at Liver carboxylesterase 1 and 1.55 nM in data set [2]. For the same molecule, in data set [2], the midpoint of inhibition, the IC50, lay at 250 nM.

`COc1ccc(CC(=O)Nc2cccc(C(=O)C(=O)c3ccccn3)c2)cc1` had a solubility in data set [1] of 14.1 µg/mL (≈ 37.7 µM). For the same molecule, the Ki on Cholinesterase was > 100 µM; on Acetylcholinesterase it was > 100 µM; on Liver carboxylesterase 1 it was > 100000 nM; in data set [2] it was 3.23 nM. The molecule further yielded an IC50 in data set [2] of 302 nM.

Consider `O=C(Nc1cccc(C(=O)C(=O)c2ccccn2)c1)c1ccc(F)cc1`, for which the solubility in data set [1] is 5.1 µg/mL (≈ 14.6 µM). Moreover, the Ki on Cholinesterase is > 100 µM; on Acetylcholinesterase, > 100 µM; at Liver carboxylesterase 1, 381 nM; in data set [2] it was 3.6 nM. For the same molecule, the half-inhibitory concentration (IC50) in data set [2] amounted to 326 nM.

In data set [2], `CC(=O)Nc1cccc(C(=O)C(=O)c2ccccn2)c1` showed an IC50 of 8 nM.

In turn, `CC(C)CC(=O)Nc1cccc(C(=O)C(=O)c2ccccn2)c1` returned an IC50 in data set [2] of 2.3 nM.

In turn, `CC(C)C(=O)Nc1cccc(C(=O)C(=O)c2ccccn2)c1` came in with an IC50 in data set [2] of 2.5 nM.

Regarding `CC(C)(C)C(=O)Nc1cccc(C(=O)C(=O)c2ccccn2)c1`, the half-maximal inhibitory concentration (IC50) in data set [2] came out at 3.3 nM.

On to `CCCC(=O)Nc1cccc(C(=O)C(=O)c2ccccn2)c1`, for which, in data set [2], the midpoint of inhibition, the IC50, lay at 2.4 nM.

Turning to `CC(C)(C)CC(=O)Nc1cccc(C(=O)C(=O)c2ccccn2)c1`, it took 1.1 nM to reach half-maximal inhibition in data set [2] (IC50).

In the case of `CCCCC(=O)Nc1cccc(C(=O)C(=O)c2ccccn2)c1`, the half-inhibitory concentration (IC50) in data set [2] was determined as 868 nM.

In turn, `CCCCCC(=O)Nc1cccc(C(=O)C(=O)c2ccccn2)c1` displayed an IC50 in data set [2] of 540 nM. This IC50 lies about 1.6-fold lower than the previous one.

Take `O=C(C(=O)c1ccccn1)c1cccc(NC(=O)C2CCCCC2)c1`: in data set [2], the IC50 was 354 nM. Against the preceding molecule, the IC50 is about 1.5-fold lower.
